Blank lines part the entries; values can stand above or below the compound they belong to.
Legend:
[1] = target: T1, Serine/threonine-protein kinase Nek2 (Homo sapiens) (UniProt P51955); test: Inhibition of human recombinant NEK2 at 500 nM in presence of ATP by radiometric assay relative to control
T1 sequence (whole entry): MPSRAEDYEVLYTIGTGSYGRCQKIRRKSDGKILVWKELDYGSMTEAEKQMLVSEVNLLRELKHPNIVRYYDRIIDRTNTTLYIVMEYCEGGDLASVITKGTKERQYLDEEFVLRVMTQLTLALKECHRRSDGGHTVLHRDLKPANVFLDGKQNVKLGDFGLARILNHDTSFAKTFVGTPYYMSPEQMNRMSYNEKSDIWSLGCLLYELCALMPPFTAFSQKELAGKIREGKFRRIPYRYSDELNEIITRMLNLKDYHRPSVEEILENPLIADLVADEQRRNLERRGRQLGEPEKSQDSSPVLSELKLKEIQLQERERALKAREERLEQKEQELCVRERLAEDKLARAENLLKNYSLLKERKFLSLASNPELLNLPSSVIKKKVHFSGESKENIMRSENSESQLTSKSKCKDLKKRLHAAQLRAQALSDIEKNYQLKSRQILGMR

[2] = target: Vascular endothelial growth factor receptor 3 (Homo sapiens) (UniProt P35916); test: Inhibition of human recombinant FLT4 at 500 nM related to control ULK1
[3] = target: Mitogen-activated protein kinase kinase kinase kinase 4 (Homo sapiens) (UniProt O95819); test: Inhibition of human recombinant HGK at 500 nM in presence of ATP by radiometric assay relative to control
[4] = target: T2, Receptor-interacting serine/threonine-protein kinase 1 (Homo sapiens) (UniProt Q13546); test: Inhibition of human recombinant RIPK1 at 15 nM related to control ULK1
T2 sequence (whole entry): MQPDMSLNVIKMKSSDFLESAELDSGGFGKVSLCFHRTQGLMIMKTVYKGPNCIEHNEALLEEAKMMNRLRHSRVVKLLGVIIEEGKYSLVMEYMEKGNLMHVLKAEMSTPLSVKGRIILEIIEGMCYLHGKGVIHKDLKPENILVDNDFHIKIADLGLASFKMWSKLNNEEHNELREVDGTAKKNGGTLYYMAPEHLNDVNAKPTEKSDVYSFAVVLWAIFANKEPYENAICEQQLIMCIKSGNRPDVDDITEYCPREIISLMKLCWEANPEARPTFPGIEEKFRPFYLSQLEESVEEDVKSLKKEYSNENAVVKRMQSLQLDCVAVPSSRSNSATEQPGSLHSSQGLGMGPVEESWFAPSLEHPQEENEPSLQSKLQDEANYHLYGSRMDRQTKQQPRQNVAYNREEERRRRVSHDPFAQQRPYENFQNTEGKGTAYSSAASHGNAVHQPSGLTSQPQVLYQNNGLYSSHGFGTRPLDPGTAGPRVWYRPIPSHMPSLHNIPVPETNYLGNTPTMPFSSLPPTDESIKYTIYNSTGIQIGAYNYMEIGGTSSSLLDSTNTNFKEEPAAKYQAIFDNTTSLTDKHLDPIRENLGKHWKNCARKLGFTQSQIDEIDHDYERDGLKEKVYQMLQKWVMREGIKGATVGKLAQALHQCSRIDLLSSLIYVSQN

[5] = target: T3, Serine/threonine-protein kinase 17A (Homo sapiens) (UniProt Q9UEE5); test: Inhibition of human recombinant DRAK1 at 15 nM related to control ULK1
T3 sequence (whole entry): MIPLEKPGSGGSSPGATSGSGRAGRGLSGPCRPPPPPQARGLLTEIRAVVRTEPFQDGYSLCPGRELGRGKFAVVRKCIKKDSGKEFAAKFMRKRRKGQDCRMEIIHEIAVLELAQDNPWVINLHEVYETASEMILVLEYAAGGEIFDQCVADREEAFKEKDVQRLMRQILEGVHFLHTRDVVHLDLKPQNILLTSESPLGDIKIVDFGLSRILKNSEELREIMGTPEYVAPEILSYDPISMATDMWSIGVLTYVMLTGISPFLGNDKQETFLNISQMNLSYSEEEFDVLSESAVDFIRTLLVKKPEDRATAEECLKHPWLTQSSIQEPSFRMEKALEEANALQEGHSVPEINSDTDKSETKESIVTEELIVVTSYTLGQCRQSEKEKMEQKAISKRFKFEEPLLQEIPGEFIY

[6] = target: Cyclin-dependent kinase-like 1 (Homo sapiens) (UniProt Q00532); test: Inhibition of human recombinant CDKL1 at 15 nM related to control ULK1
[7] = target: Serine/threonine-protein kinase PAK 1 (Homo sapiens) (UniProt Q13153); test: Inhibition of human recombinant PAK1 at 15 nM in presence of ATP by radiometric assay relative to control
[8] = target: ALK tyrosine kinase receptor (Homo sapiens) (UniProt Q9UM73); test: Inhibition of human recombinant ALK at 40 nM in presence of ATP by radiometric assay relative to control
Summary of the method: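 Panel of 327 recombinant human kinases in radiometric activity assays, each screened in duplicate at a single inhibitor concentration; percent activity remaining relative to vehicle control, percent inhibition taken as 100 minus activity remaining.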

[9] = target: Death-associated protein kinase 1 (Homo sapiens) (UniProt P53355); test: Inhibition of human recombinant DAPK1 at 40 nM in presence of ATP by radiometric assay relative to control
[10] = target: Serine/threonine-protein kinase ATR (Homo sapiens) (UniProt Q13535); test: Inhibition of human recombinant ATR at 40 nM in presence of ATP by radiometric assay relative to control
Summary of the method: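 Panel of 327 recombinant human kinases, each assayed in vitro by radiometric activity assay in duplicate at a single inhibitor concentration per compound, chosen with reference to its ULK1 inhibition. Activity remaining was expressed as percent of vehicle control, and percent inhibition was calculated as 100 minus percent activity remaining.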

[11] = target: T4, Mitogen-activated protein kinase 13 (Homo sapiens) (UniProt O15264); test: Inhibition of human recombinant p38delta at 40 nM related to control ULK1
T4 sequence (whole entry): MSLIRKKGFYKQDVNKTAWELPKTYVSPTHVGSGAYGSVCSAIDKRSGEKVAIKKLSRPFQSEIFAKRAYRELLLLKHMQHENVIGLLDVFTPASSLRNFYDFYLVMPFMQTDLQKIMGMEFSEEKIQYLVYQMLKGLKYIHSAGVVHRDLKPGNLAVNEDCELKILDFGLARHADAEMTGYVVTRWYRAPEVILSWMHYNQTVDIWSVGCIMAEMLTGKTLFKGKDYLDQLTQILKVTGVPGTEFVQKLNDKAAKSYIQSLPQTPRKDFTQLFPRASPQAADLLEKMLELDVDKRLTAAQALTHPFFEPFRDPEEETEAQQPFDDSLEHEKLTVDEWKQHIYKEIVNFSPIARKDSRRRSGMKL

Death-associated protein kinase 1 (Homo sapiens), sequence (P53355 whole entry, looked up): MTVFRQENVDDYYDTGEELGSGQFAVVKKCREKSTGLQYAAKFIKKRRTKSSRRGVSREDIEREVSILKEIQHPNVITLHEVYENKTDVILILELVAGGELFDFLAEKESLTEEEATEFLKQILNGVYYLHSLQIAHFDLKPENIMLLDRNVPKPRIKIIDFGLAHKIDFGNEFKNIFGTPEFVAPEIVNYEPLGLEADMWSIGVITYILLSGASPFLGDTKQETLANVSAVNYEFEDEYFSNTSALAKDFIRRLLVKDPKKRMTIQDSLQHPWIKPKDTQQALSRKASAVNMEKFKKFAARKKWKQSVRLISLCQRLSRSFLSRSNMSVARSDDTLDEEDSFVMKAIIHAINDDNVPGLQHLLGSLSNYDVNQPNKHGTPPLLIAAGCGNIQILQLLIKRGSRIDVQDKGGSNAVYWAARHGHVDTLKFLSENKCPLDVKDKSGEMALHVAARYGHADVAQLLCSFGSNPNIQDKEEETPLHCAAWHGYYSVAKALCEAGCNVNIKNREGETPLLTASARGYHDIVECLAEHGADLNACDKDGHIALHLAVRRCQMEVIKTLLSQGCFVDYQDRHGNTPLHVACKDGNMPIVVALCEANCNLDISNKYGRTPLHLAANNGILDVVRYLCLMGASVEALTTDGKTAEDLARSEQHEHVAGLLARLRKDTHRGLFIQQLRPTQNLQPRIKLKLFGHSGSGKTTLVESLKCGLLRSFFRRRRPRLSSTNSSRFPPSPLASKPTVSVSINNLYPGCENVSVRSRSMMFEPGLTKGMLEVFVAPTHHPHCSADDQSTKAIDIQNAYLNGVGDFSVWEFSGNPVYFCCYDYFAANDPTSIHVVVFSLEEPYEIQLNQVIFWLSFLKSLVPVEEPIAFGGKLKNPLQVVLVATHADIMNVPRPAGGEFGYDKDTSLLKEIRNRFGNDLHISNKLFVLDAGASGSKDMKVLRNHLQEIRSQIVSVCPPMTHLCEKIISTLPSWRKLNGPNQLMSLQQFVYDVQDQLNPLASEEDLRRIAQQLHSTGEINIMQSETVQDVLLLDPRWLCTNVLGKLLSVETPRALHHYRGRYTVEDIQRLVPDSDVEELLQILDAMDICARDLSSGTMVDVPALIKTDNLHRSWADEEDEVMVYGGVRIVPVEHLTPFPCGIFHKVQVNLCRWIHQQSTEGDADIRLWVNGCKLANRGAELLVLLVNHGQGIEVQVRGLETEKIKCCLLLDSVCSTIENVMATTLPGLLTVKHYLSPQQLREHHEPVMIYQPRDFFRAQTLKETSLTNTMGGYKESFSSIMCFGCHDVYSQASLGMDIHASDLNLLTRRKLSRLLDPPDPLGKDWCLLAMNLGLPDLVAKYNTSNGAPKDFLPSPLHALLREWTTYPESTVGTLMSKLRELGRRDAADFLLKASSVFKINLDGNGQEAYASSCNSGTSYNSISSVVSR
Mitogen-activated protein kinase kinase kinase kinase 4 (Homo sapiens), sequence (O95819 2-1239 limits assumed): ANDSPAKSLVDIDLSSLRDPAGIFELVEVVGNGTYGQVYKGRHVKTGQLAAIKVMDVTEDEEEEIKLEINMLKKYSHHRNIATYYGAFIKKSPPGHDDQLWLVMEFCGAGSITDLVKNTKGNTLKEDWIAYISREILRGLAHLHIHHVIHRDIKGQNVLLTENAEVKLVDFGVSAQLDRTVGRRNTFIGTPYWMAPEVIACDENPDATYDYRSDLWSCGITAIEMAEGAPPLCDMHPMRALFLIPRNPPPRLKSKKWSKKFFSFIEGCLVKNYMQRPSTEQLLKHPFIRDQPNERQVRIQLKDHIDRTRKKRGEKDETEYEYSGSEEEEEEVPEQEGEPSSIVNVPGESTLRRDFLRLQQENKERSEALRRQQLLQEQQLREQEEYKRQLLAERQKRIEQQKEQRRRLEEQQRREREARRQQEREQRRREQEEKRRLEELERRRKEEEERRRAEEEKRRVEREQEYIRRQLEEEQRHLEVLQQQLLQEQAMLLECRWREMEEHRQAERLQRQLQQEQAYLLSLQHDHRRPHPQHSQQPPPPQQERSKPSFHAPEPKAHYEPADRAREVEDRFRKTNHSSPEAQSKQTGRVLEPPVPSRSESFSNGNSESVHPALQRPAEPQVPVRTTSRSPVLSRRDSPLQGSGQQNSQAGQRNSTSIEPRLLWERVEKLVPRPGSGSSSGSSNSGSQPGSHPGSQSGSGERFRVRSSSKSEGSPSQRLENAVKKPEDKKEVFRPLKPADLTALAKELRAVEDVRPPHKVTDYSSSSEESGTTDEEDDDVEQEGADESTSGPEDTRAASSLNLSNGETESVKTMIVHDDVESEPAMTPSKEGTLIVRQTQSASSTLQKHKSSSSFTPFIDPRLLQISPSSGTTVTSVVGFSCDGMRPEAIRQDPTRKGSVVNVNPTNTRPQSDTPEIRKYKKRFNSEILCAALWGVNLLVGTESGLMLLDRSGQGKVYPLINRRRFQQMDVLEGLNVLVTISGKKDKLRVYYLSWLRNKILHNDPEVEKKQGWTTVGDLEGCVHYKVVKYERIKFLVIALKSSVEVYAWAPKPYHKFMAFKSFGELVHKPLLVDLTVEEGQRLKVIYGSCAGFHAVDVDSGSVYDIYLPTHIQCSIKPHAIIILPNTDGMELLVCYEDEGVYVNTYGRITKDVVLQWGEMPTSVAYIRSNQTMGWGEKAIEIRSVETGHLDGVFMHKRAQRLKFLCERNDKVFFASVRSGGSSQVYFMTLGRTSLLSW
Serine/threonine-protein kinase PAK 1 (Homo sapiens), sequence (Q13153 whole entry, looked up): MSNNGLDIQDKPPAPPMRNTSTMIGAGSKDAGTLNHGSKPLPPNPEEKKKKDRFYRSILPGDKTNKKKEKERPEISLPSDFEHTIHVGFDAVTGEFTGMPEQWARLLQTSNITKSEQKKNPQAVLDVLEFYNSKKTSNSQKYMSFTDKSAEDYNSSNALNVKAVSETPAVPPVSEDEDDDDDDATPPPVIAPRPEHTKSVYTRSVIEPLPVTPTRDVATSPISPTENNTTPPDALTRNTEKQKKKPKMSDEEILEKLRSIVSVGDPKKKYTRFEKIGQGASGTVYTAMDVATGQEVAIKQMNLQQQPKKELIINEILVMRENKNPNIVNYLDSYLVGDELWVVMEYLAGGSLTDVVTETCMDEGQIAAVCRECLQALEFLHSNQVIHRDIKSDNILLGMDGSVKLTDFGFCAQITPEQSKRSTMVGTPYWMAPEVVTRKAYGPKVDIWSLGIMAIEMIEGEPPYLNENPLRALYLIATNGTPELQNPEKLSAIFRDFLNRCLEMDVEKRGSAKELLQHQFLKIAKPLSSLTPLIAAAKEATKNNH
Cyclin-dependent kinase-like 1 (Homo sapiens), sequence (Q00532 whole entry): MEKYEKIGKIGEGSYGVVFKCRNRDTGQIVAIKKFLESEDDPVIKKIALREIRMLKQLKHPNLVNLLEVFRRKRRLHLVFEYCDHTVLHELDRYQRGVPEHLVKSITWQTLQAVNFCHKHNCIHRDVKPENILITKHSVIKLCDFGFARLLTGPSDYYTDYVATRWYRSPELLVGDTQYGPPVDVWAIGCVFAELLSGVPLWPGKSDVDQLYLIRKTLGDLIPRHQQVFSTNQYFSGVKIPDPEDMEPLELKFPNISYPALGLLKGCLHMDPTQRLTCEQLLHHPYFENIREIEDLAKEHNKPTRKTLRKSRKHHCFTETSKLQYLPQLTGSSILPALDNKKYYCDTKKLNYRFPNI
Vascular endothelial growth factor receptor 3 (Homo sapiens), sequence (P35916 whole entry): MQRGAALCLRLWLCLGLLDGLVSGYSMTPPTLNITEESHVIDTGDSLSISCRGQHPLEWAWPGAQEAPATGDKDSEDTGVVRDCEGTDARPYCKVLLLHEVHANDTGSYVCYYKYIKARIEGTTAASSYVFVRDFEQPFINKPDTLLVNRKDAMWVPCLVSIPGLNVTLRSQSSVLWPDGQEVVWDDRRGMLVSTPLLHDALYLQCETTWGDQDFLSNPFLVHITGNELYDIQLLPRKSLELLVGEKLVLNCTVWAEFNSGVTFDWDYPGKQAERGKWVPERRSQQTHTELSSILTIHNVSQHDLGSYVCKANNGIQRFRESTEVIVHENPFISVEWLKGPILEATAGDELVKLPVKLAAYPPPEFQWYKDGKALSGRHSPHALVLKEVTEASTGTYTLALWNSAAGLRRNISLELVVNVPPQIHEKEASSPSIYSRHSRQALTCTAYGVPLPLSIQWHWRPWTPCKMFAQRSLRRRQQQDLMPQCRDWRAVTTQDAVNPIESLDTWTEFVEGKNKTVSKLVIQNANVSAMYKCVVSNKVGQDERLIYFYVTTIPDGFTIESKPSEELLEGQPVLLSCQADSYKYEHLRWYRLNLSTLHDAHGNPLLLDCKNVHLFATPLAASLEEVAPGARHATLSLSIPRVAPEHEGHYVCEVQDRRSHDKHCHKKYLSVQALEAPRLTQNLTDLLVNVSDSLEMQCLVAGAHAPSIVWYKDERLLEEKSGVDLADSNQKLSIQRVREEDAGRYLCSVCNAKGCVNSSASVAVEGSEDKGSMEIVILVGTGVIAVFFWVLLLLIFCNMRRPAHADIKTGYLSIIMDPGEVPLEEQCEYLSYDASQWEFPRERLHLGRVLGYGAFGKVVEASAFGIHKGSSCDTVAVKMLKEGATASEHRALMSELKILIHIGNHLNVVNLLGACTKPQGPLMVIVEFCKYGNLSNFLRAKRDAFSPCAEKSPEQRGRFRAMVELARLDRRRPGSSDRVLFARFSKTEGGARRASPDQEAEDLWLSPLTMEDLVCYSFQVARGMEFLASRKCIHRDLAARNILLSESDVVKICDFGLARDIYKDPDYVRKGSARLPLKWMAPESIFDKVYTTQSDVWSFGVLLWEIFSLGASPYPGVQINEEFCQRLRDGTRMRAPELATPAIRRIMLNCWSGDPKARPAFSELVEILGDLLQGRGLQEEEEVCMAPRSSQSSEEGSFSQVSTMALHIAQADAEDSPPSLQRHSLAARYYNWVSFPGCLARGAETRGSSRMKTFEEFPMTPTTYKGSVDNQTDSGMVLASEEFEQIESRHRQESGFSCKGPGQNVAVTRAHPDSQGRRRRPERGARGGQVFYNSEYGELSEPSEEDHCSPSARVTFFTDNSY

inhibition [1]: 0%
fold change (FC) [2]: 0.31
inhibition [3]: 0%
Compound: CNC(=O)c1ccccc1Oc1nc(Nc2cc(OC)c(OC)c(OC)c2)ncc1Br

fold change (FC) [4]: 0.01
fold change (FC) [5]: 0.81
fold change (FC) [6]: 0.27
inhibition [7]: 0%
Compound: CC(C)[C@H](NC(=O)c1cc(-c2cnn3cc(-c4ccc(OCCN5CCCCC5)cc4)cnc23)cs1)C(F)(F)F

inhibition [8]: 0%
inhibition [10]: 0%
fold change (FC) [11]: 0.16
Compound: O=C(N[C@@H](C1CC1)C(F)(F)F)c1cc(-c2cnn3cc(-c4ccc(F)cc4)cnc23)cs1
inhibition [9]: 0%

Reference: ChEMBL document CHEMBL5653631, “A Potent and Selective ULK1 Inhibitor Suppresses Autophagy and Sensitizes Cancer Cells to Nutrient Stress” (iScience, 2018)
